Series [1] addresses T1, Choline kinase alpha (Homo sapiens, UniProt P35790).
Target sequence in this assay (P35790 whole entry): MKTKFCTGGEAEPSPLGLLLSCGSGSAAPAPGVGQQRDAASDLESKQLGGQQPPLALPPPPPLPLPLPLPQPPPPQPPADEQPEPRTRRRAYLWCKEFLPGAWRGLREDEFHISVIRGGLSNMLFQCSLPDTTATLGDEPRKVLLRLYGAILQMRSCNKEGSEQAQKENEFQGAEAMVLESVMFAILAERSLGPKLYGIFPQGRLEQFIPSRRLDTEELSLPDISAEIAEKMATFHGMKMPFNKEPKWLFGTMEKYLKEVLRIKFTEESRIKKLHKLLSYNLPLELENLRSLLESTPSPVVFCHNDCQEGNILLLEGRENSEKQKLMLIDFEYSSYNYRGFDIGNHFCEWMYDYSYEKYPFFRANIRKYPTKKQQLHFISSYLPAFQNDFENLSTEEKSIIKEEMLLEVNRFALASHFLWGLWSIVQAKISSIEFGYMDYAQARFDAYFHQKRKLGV
Series [2] concerns the target T1, Choline kinase alpha. The source holds these as a separate data set.
Target sequence in this assay (P35790 whole entry): as above
The next series has as its target Carbonic anhydrase 2 (Homo sapiens, UniProt P00918). Nature of the series: Binding affinity to carbonic anhydrase2 (unknown origin) by surface plasmon resonance assay. In outline:
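Carbonic anhydrase II, used as the reference surface, amine-coupled at a density similar to the ChoKα1 surface. 25 °C, 2-fold dilution series (fragments top at 300 μM). Single-step kinetics (Biacore) or FastStep (SensiQ). Kd from 1:1 binding model fits.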

The target in series [3] is T1, Choline kinase alpha. The source holds these as a separate data set.
Target sequence in this assay (P35790 whole entry, looked up): as the sequence (P35790 whole entry) above
Series [4] concerns the target T1, Choline kinase alpha. Nature of the series: Inhibition of ChoKalpha in human MDA-MB-468 cells assessed as reduction in phosphocholine level after 24 hrs by NMR analysis. Type of series: cell-based.
Target sequence in this assay (P35790 whole entry): as above
Series [5] in a line: Cytotoxicity against human MCF12A cells after 72 hrs by CyQuant cell proliferation assay. Type of series: cell-based, MCF-12A. The settings on record: for GI50 at 72 h: MCF12A cells; for %max: mcf-12a, 72 h. In outline:
(§1)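 Cells from ATCC, used within 6 months, grown in the supplier-recommended medium. Treated with compound or vehicle for 72 h, then read by CyQuant proliferation kit. GI50 determined after correcting for cell count at time zero, with growth plotted as percent of vehicle-treated cells. Mean ±SD from ≥2 separate experiments.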

Series [6] has as its system MDA-MB-415. Kind of series: Induction of apoptosis in human MDA-MB-415 cells expressing ChoKalpha after 24 hrs by caspase-3/7 assay. Type of series: functional, cell-based. In outline:
(§2)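 Cells exposed to compounds for 24 h, then caspase activity measured with the Apo-ONE homogeneous caspase-3/7 assay. Apoptosis expressed as a percentage of vehicle-treated cells, from one representative experiment.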

The subject of series [7] is MDA-MB-415. Nature of the series: Cytotoxicity against human MDA-MB-415 cells expressing ChoKalpha after 72 hrs by CyQuant cell proliferation assay. It is filed as functional. The following applies: for GI50: Homo sapiens, MDA-MB-415, 72 h. In short, it runs like this: as §1
A short description of series [8]: Induction of apoptosis in human MCF12A cells upto 40 uM after 24 hrs by caspase-3/7 assay. Type of series: cell-based. The settings on record: mcf-12a. In outline:
as §2

Series [9] can be described thus: Cytotoxicity against human MCF10A cells after 72 hrs by CyQuant cell proliferation assay. It is filed as cell-based, MCF-10A. The settings on record: for GI50 at 72 h: MCF10A cells; for %max: mcf-10a, 72 h. In short, it runs like this: as §1
Series [10] deals with MDA-MB-468. Kind of series: Cytotoxicity against human MDA-MB-468 cells expressing ChoKalpha after 72 hrs by CyQuant cell proliferation assay. It is filed as functional. The settings on record: for GI50: Homo sapiens, MDA-MB-468, 72 h. In outline: as §1
Series [11] addresses T1, Choline kinase alpha. Nature of the series: Inhibition of recombinant human ChoKalpha using choline as substrate by ultraviolet spectroscopic assay. In short, it runs like this:
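Coupled ATP-regeneration assay with recombinant human ChoKα1 (N-terminal His tag, pET28a, >95% pure) at 10–50 nM monomer. A340 read over 10–30 min. Initial rates taken across 2-fold inhibitor dilutions and fitted to a dose–response model for IC50.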
Target sequence in this assay (P35790 whole entry): as above

Series [12] has as its system MDA-MB-468. Nature of the series: Cytotoxicity against human MDA-MB-468 cells after 72 hrs by MTT assay. It is filed as functional, cell-based. The following applies: MDA-MB-468, 72 h. On the technique in general: Tetrazolium dyes change colour on reduction, which living cells bring about.
Series [13] can be described thus: Cytotoxicity against human MCF10A cells after 72 hrs by MTT assay. Type of series: cell-based. The settings on record: MCF-10A.
Series [14] addresses T1, Choline kinase alpha. Nature of the series: Inhibition of ChoKalpha in human MDA-MB-415 cells assessed as reduction in phosphocholine level after 24 hrs by NMR analysis. Type of series: cell-based.
Target sequence in this assay (P35790 whole entry): as above
The nature of series [15]: Effect on phosphocholine level in human MCF12A cells after 24 hrs by NMR analysis. The settings on record: mcf-12a. It is filed as ADME, cell-based. In outline: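 Cells grown with increasing compound concentrations or vehicle (DMSO) for 24 h, then counted and checked for viability by Trypan blue exclusion. 5 ×10^6 viable cells washed twice in ice-cold d-PBS and extracted by vortexing 30 s in 6 mL ice-cold 100% methanol. Intracellular choline and phosphocholine quantified by NMR.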

In series [16] the target is T1, Choline kinase alpha. Kind of series: Reversible binding affinity to human N-terminal truncated ChoKalpha1 (75 to 457 residues) ChoKalpha1 by STD NMR analysis. In short, it runs like this: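 Saturation-transfer difference NMR primary screen. On-resonance irradiation was at 0.8 ppm and off-resonance at 30 ppm, with excitation-sculpting water suppression; 320 scans were averaged.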
Target sequence in this assay (P35790 whole entry, looked up): as the sequence (P35790 whole entry) above

What is called IC50 is the midpoint of a concentration-inhibition curve. As usually defined, the Kd is the concentration at which binding is half-saturated. The GI50 is the concentration at which growth is held to half of that of the control.

Activity calls are given as the source filed them. The calls are words filed in the database; no cut-off is given here.

In turn, `CN1CCCN(Cc2ccc(-c3ccc(C(=O)N4CCCN(C)CC4)cc3)cc2)CC1` displayed an IC50 on Choline kinase alpha [1] of 0.251 µM. This molecule returned a Kd at Choline kinase alpha [2] of 0.195 µM.
Taken in the same sequence, the figures for `CN1CCCN(Cc2ccc(-c3ccc(N4CCN(C)CC4)cc3)cc2)CC1` were 1.3 µM and 0.769 µM.
On Choline kinase alpha [1], `COc1ccc(-c2ccc(CN3CCCN(C)CC3)cc2)cc1` displayed an IC50 of 1.43 µM. On Choline kinase alpha [2], this molecule showed a Kd of 3.8 µM.
For `CN1CCCN(Cc2ccc(CN)cc2)CC1`, the Kd at Carbonic anhydrase 2 was 490 µM; at Choline kinase alpha [2], 132 µM. On Choline kinase alpha [1], inhibition was half-maximal at 87 µM (IC50).
Regarding `COC(=O)c1ccc(-c2ccc(CN3CCCN(C)CC3)cc2)cc1`, half-maximal inhibition against Choline kinase alpha [1] (IC50) required 4.95 µM. Further, on Choline kinase alpha [2], binding was characterised by a dissociation constant (Kd) of 2.4 µM.
For `CN1CCCN(Cc2ccc(-c3ccc(C(F)(F)F)cc3)cc2)CC1` the same measures were 2.6 µM and 4 µM.
On Choline kinase alpha [3], `CN1CCCN(Cc2ccc(-c3ccc(CN4CCCN(C)CC4)c(F)c3F)cc2)CC1` returned a Ka of 718000 M⁻¹ s⁻¹. At Choline kinase alpha [1], this molecule displayed a concentration for half-maximal inhibition (IC50) of 0.233 µM. At Choline kinase alpha [2], this molecule displayed a dissociation constant Kd of 0.021 µM.
Taken in the same sequence, the figures for `CN1CCCN(Cc2ccc(-c3ccc(CN4CCCN(C)CC4)cc3F)cc2)CC1` were 93000 M⁻¹ s⁻¹, 0.165 µM and 0.211 µM.
For `CN1CCNCC(Cc2ccc3ncccc3c2)C1` (configuration not stated), the IC50 against Choline kinase alpha [1] came to 17.2 µM. Moreover, the affinity on Choline kinase alpha [2], expressed as Kd, was 7 µM.
On Choline kinase alpha [3], `CN1CCCN(Cc2ccc(-c3cc(F)c(CN4CCCN(C)CC4)c(F)c3)cc2)CC1` displayed a Ka of 125000 M⁻¹ s⁻¹. This molecule had an IC50 against Choline kinase alpha [1] of 0.255 µM. Also, the Kd on Choline kinase alpha [2] is 0.259 µM.
Taken in the same sequence, the figures for `CN1CCCN(Cc2ccc(-c3ccc(CN4CCCN(C)CC4)c(Cl)c3)cc2)CC1` were 235000 M⁻¹ s⁻¹, 0.268 µM and 0.088 µM.
With `Nc1cc(C(F)(F)F)ncn1`, the Kd on Carbonic anhydrase 2 is 670 µM; on Choline kinase alpha [2], 630 µM. On Choline kinase alpha [1], this molecule displayed an IC50 of more than 300 µM.
`CN1CCCN(Cc2ccc(-c3ccc(CN4CCCN(C)CC4)cc3)cc2)CC1`: the half-inhibitory concentration (IC50) at Choline kinase alpha [4] turned out to be 2 µM; on Choline kinase alpha [1], 0.457 µM. Moreover, the concentration for 50% growth inhibition (GI50) at 72 h in [5] was 31 µM; in series [9] it was 27 µM. Further, the “%max” value in series [5] is 64%; with MDA-MB-415 [7], 158%; in [9], 77%; in the series with MDA-MB-468 [10] it was 163%. In addition, in the series on MDA-MB-415 [6], the outcome was Active. The figures for the GI50 in the series on MDA-MB-415 [7] and in the series with MDA-MB-468 [10] were 4 µM and 9 µM, respectively. The Activity entry in series [8] is “Non-toxic”. The same molecule returned a Ka on Choline kinase alpha [3] of 94000 M⁻¹ s⁻¹. Besides, the Kd at Choline kinase alpha [2] came out at 0.382 µM.
As to `O[C@](CCc1ccccc1OC1CCOCC1)(c1ccccc1)C1CN2CCC1CC2` (some centres not stated), the 50% inhibitory concentration (IC50) on Choline kinase alpha [11] was found to be 0.02 µM.
As for `O=C(N1CCCCCC1)N1CCNCC1`, the dissociation constant (Kd) is 1400 µM on Carbonic anhydrase 2 and 340 µM on Choline kinase alpha [2]. Further, at Choline kinase alpha [1], the 50% inhibitory concentration (IC50) was more than 300 µM.
In the case of `CN(c1ccc(Cl)cc1)c1cc[n+](Cc2ccc(-c3ccc(C[n+]4ccc(N(C)c5ccc(Cl)cc5)c5ccccc54)cc3)cc2)c2ccccc12` [RSM-932A], the values for the IC50 (in the series with MDA-MB-468 [12]; in series [13]) were 2.4 µM and 7.1 µM, respectively.
At Choline kinase alpha [1], `CN1CCCN(Cc2ccc3ccccc3c2)CC1` had a 50% inhibitory concentration (IC50) of 2.6 µM. Besides, the Kd at Choline kinase alpha [2] was 4.3 µM.
Consider `CN1CCCN(Cc2ccc(-c3ccc(CN4CCCN(C)CC4)cc3C#N)c(F)c2)CC1`, for which the GI50 at 72 h in [5] is more than 40 µM; in [9], 18 µM. Besides, the “%max” value in series [5] is 51%; with MDA-MB-415 [7], 189%; in series [9], 99%; in the series on MDA-MB-468 [10] it was 139%. The outcome in the series on MDA-MB-415 [6] was Active. Moreover, the GI50 was 2 µM in the series with MDA-MB-415 [7] and 7 µM in the series on MDA-MB-468 [10]. In addition, the Activity result in [8] and in [15] was “Non-toxic” each time. The half-inhibitory concentration (IC50) at Choline kinase alpha [14] came out at 0.75 µM; at Choline kinase alpha [1], 0.085 µM. On Choline kinase alpha [3], this molecule yielded a Ka of 112000 M⁻¹ s⁻¹. Further, the dissociation constant (Kd) at Choline kinase alpha [2] stood at 0.099 µM.
`CN1CCCN(Cc2ccc3ncccc3c2)CC1` came in with a half-maximal inhibitory concentration (IC50) on Choline kinase alpha [1] of 3.9 µM. This molecule displayed a dissociation constant (Kd) at Choline kinase alpha [2] of 4 µM.
Take `Cc1cc(O)cc(C)c1C#N`: the outcome on Choline kinase alpha [16] was Active.
`CN1CCCN(c2ccc(CO)cc2)CC1`: the IC50 against Choline kinase alpha [1] is more than 2000 µM. This molecule also registered a dissociation constant (Kd) on Choline kinase alpha [2] of 194 µM.
As to `CN1CCCN(Cc2ccc(-c3ccc(CN4CCCN(C)CC4)cc3C#N)cc2)CC1`, the Ka on Choline kinase alpha [3] was found to be 676000 M⁻¹ s⁻¹. Further, it took 0.066 µM to reach half-maximal inhibition against Choline kinase alpha [1] (IC50). This molecule also displayed a Kd at Choline kinase alpha [2] of 0.01 µM.
For the molecule `CN1CCCN(Cc2ccc(-c3ccccc3)cc2)CC1`, the IC50 against Choline kinase alpha [1] was determined as 1.48 µM. This molecule also returned a Kd on Choline kinase alpha [2] of 3.7 µM.

The values above are taken from ChEMBL document CHEMBL3763032, “Novel Small Molecule Inhibitors of Choline Kinase Identified by Fragment-Based Drug Discovery” (J Med Chem, 2016).
